# Rows were chosen to be rich in hits. Some 2.1% of all compounds tested hit in one or more screens of this group.
# PKA-R2B activ: activates the human PKA-R2B holoenzyme complex; P22694+P31323; PKA-R2B holoenzyme dissociation, Cy5-IP20 fluorescence polarization; R2B truncated from residue 108, S112A mutant; 0% DMSO only, 100% 113 µM cGMP; activation, % at 11.4 µM; 0.079% of 340,000 active;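 active = activation above a cutoff set at the mean over all compounds plus 3 SD, cut at about 18% in these data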;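 note: higher means more holoenzyme dissociation and a rise in polarization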
# PKA-R1A activ: activators of PKA-R1A complex | AID 504707 | PKA-R1A dissociation, Cy5-IP20 fluorescence polarization; scaled: DMSO 0%, 113 µM cGMP 100% | P00514+P68181 | activation, % at 11.4 µM | 0.083% of 340,000 active;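 active = percent activation above the mean of all tested compounds plus 3 SD, cut at about 19% in these data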;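 note: higher means more PKAc released from R1A so a rise in polarization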
# CDK5 inh: blocks human CDK5/p35 kinase activity. Q00535+Q15078. Recombinant CDK5/p35, ADP-Glo luminescence, 60 min. inhibition, % at 10 µM. 0.01% of 330,000 active. AID 488839;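 active = highest replicate inhibition of at least 50% and at least 75% of replicates reaching 50%; inconclusive = only one of the two criteria met; inactive = both criteria failed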
# Target sequence (Q00535 whole entry, looked up): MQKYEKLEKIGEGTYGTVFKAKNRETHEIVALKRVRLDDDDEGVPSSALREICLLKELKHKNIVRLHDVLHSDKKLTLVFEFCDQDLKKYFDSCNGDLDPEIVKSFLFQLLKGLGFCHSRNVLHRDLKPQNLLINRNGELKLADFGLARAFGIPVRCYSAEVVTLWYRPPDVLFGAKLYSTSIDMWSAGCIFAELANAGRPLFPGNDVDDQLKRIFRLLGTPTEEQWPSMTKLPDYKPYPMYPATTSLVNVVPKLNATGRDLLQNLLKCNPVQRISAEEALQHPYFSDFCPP
# Target sequence (Q15078 whole entry, looked up): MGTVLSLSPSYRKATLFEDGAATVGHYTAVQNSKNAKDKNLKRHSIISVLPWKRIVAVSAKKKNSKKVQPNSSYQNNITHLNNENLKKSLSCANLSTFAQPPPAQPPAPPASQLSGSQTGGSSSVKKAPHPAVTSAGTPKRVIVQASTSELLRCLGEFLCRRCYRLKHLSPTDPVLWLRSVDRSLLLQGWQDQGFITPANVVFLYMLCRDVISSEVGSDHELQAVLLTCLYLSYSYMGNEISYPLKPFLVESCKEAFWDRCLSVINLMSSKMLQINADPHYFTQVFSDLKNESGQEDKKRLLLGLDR
# dFosB act-1: enhances mouse delta FosB homodimer DNA binding; activation, % at 25 µM; AID 493131; 0.99% of 340,000 active; purified delta FosB, TAMRA-CDK5 oligo fluorescence polarization; percent of positive-control signal above neutral wells;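 active = mean activation above about 17%, with every replicate also reaching it, limit read from the data, passing the limit was not always enough; inconclusive = only one of the two conditions met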
# SR-BI DiI inh: mouse SR-BI HDL lipid transfer inhibition. ldlA[mSR-BI] CHO cells, DiI-HDL uptake fluorescence, 3 h. inhibition, % at 12.5 µM. 0.96% of 320,000 active. Q61009;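 active = mean replicate inhibition of at least 70% and a set share of replicates each scoring 70 or more; inconclusive = meets just one of the two criteria; inactive = fails both criteria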
# SR-BI DiI-HDL act: activators of SR-BI mediated HDL lipid uptake; CHO ldlA[mSR-BI] cells, DiI-HDL uptake fluorescence, 3 h; 100 = double the neutral-control signal; 0.096% of 320,000 active; activation, % at 12.5 µM;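 active = mean replicate activation of at least 60% and every replicate at or above 60%; inconclusive = mean or all-replicate condition met, but not both; inactive = mean below 60% and not all replicates reaching 60%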
#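 Test system: SR-BI-overexpressing, LDLR-lacking CHO cells; Medium: Ham's F12 with 0.5% BSA, HEPES 25 mM, pH 7.4; Schedule: 3 h, 37 °C; Technique: bottom-read fluorescence, 550/595 nm.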
# dFosB act-2: enhances mouse delta FosB homodimer binding to DNA. shares compounds with dFosB act-1. activation, % at 24.9 µM. purified delta FosB, TAMRA-CDK5 oligo fluorescence polarization; normalised: neutral wells 0, positive control 100. 2,400 tested, under 10 active. AID 588690;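 active = highest replicate activation at or above 34% and every replicate reaching that threshold; inconclusive = meets only one of the two criteria; inactive = meets neither criterion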;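 note: higher polarization means more probe DNA bound by delta FosB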
# Hits are given with their value; - = inactive; ? = inconclusive; . = not tested or not shown.
SMILES,PKA-R2B activ,PKA-R1A activ,CDK5 inh,dFosB act-1,SR-BI DiI inh,SR-BI DiI-HDL act,dFosB act-2
Cc1cccn2c(CNC3CCCc4ccccc43)c(C(=O)N3CCOCC3)nc12 (configuration not stated),-,-,-,-,.,.,.
CCN(CC)S(=O)(=O)c1ccc(/C=C/C(=O)OCC(=O)Nc2ccc(S(N)(=O)=O)cc2)cc1,-,-,-,116,-,-,-
CCC(=O)N1CCN(c2ccc(NC(=S)NC(=O)c3cccc([N+](=O)[O-])c3)cc2)CC1,-,-,-,-,-,.,.
COc1ccc(/C=C2/SC(=O)N(CC(=O)NCCC(C)C)C2=O)cc1OC,-,-,-,17.0,-,-,-
CCn1cc(CNC(=O)c2cc(-c3ccccc3OC)nc3ccccc23)c(C)n1,-,-,-,-,-,-,.
CCn1cc(Br)c(C(=O)Nc2sc3c(c2C(N)=O)CCCC3)n1,-,-,-,76,-,-,-
Cc1ccc(C)c(NC(=O)COC(=O)c2ccc3c(c2)OCCO3)c1,-,-,-,32.5,-,-,-
COc1ccc(NC(=O)Cn2c(=O)oc3cc(S(=O)(=O)N4CCCC4)ccc32)cc1,-,-,-,-,-,-,.
COc1ccc(-c2cc(C(F)F)n3ncc(C(=O)Nc4cccc(S(=O)(=O)N5CCOCC5)c4)c3n2)cc1,-,-,-,33.3,-,-,-
CC(C)(C)c1ccc(C(=O)NNC(=O)C2CCCCC2)cc1,-,-,-,-,-,-,.
Cc1ccc(C2=C(c3ccc([N+](=O)[O-])cc3)C(=O)OC2)cc1C,-,-,-,-,-,-,.
CC(C)c1nc(SCC(=O)Nc2ccc3c(c2)OCCO3)c2c(=O)n(C)c(=O)n(C)c2n1,-,-,-,23.6,-,-,-
CCOc1ccc(-n2cc(C(=O)Nc3cccc(Cl)c3)c3cc(OC)c(OC)cc3c2=O)cc1,-,-,-,29.3,-,-,-
O=C(CCS(=O)(=O)Cc1ccccc1F)NCc1ccccc1Cl,-,-,-,18,-,-,-
NS(=O)(=O)c1ccc(NC(=O)CCCCCN2C(=O)c3ccccc3C2=O)cc1,-,-,-,-,-,-,.
C/C(=N\NC(=O)c1c(Cl)c(C)nn1C)c1ccc(NC(=O)COc2ccc(Cl)cc2C)cc1,-,-,-,33,72,-,-
Cc1ccc(NNC(=O)C(O)(c2cccc(C(F)(F)F)c2)c2cccc(C(F)(F)F)c2)cc1,-,-,-,77,-,-,-
O=C(c1cc2ccccc2o1)N1CCN(S(=O)(=O)c2ccc(F)c(F)c2F)CC1,-,-,-,33,-,-,-
COc1ccc2oc(C(=O)Nc3nc(-c4ccccn4)cs3)c(C)c2c1,-,-,-,-,-,-,.
O=C(CSc1nc2ccccc2c(=O)n1Cc1ccccc1)NCc1ccco1,-,-,-,-,-,-,.
N#Cc1ccc(COC(=O)c2cnc3ccccc3n2)cc1,-,-,-,-,.,.,.
CCOC(=O)CN(c1ccccc1C)S(=O)(=O)c1ccc(Cl)cc1,-,-,-,-,-,-,.
O=C1c2cccc3cccc(c23)C(=O)N1c1ccc2ncccc2c1,-,-,-,36.1,-,-,-
CC(=O)Nc1sc(C)c(C)c1C(=O)OCC(=O)Nc1cc(S(C)(=O)=O)ccc1Cl,-,-,-,56,.,.,-
COc1ccc(OC)c(CCNC(=O)CCc2nnc3ccc(N4CCOCC4)nn23)c1,-,-,.,-,-,-,.
NC(=O)C1CCN(c2nc(-c3cccs3)cs2)CC1,-,-,-,-,-,-,.
Cc1ccc(C(=O)N(C)CCOc2ccccc2)cc1S(=O)(=O)N1CCOCC1,-,-,-,-,-,-,.

# Assay outcomes (PubChem)
